Reference: ChEMBL document CHEMBL4364323, “Synthesis and biological evaluation of moxifloxacin-acetyl-1,2,3-1H-triazole-methylene-isatin hybrids as potential anti-tubercular agents against both drug-susceptible and drug-resistant Mycobacterium tuberculosis strains” (Eur J Med Chem, 2019)
Values after ≈ are worked out from the molar mass of the structure shown.

Experiments:
Assay type in all cases: functional
Details in all cases: 168 h
[1] = test system: Mycobacterium tuberculosis; experiment: Antimycobacterial activity against multidrug (isoniazid and rifampicin) resistant Mycobacterium tuberculosis 2 incubated for 7 days by rapid direct susceptibility test
Procedure, shortened: (§1)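 Two-fold compound dilutions were mixed with MTB suspension containing 4×10 -3 mg cells per well and incubated at 37 °C in a wet box. MIC was read from the quantity and state of cells in each well under a continuous visual high-magnification system and was re-determined 7 days later.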

[2] = test system: Mycobacterium tuberculosis; experiment: Antimycobacterial activity against multidrug (isoniazid and rifampicin) resistant Mycobacterium tuberculosis 1 incubated for 7 days by rapid direct susceptibility test; procedure, shortened: as §1
[3] = test system: Mycobacterium tuberculosis; experiment: Antimycobacterial activity against rifampicin-resistant Mycobacterium tuberculosis incubated for 7 days by rapid direct susceptibility test; procedure, shortened: as §1

SMILES: COc1c(N2C[C@H]3CCCN(C(=O)Cn4cc(CN5C(=O)/C(=N/NC(N)=S)c6cc(F)ccc65)nn4)[C@H]3C2)c(F)cc2c(=O)c(C(=O)O)cn(C3CC3)c12
- MIC [1]: 2 µg/mL (≈ 2.63 µM)
- MIC [2]: 1 µg/mL (≈ 1.31 µM)
- MIC [3]: 1 µg/mL (≈ 1.31 µM)

SMILES: COc1c(N2C[C@@H]3CCCN[C@@H]3C2)c(F)cc2c(=O)c(C(=O)O)cn(C3CC3)c12 [MOXIFLOXACIN]
- MIC [1]: 0.25 µg/mL (≈ 0.623 µM)
- MIC [2]: 0.25 µg/mL (≈ 0.623 µM)
- MIC [3]: 0.5 µg/mL (≈ 1.25 µM)

SMILES: CO[C@H]1/C=C/O[C@@]2(C)Oc3c(C)c(O)c4c(O)c(c(/C=N/N5CCN(C)CC5)c(O)c4c3C2=O)NC(=O)/C(C)=C\C=C\[C@H](C)[C@H](O)[C@@H](C)[C@@H](O)[C@@H](C)[C@H](OC(C)=O)[C@@H]1C [RIFAMPIN]
- MIC [1]: > 128 µg/mL
- MIC [2]: > 128 µg/mL
- MIC [3]: > 128 µg/mL

SMILES: COc1c(N2C[C@H]3CCCN(C(=O)Cn4cc(CN5C(=O)/C(=N/NC(N)=S)c6ccccc65)nn4)[C@H]3C2)c(F)cc2c(=O)c(C(=O)O)cn(C3CC3)c12
- MIC [1]: 0.5 µg/mL (≈ 0.673 µM)
- MIC [2]: 0.25 µg/mL (≈ 0.337 µM)
- MIC [3]: 0.25 µg/mL (≈ 0.337 µM)

SMILES: NNC(=O)c1ccncc1 [ISONIAZID]
- MIC [1]: > 128 µg/mL
- MIC [2]: 64 µg/mL (≈ 467 µM)
- MIC [3]: 0.5 µg/mL (≈ 3.65 µM)

SMILES: COc1c(N2CCNC(C)C2)c(F)cc2c(=O)c(C(=O)O)cn(C3CC3)c12 (centres undefined) [GATIFLOXACIN]
- MIC [1]: 0.5 µg/mL (≈ 1.33 µM)
- MIC [2]: 0.25 µg/mL (≈ 0.666 µM)
- MIC [3]: 1 µg/mL (≈ 2.66 µM)

SMILES: CO/N=C1/C(=O)N(Cc2cn(CC(=O)N3CCC[C@@H]4CN(c5c(F)cc6c(=O)c(C(=O)O)cn(C7CC7)c6c5OC)C[C@@H]43)nn2)c2ccccc21
- MIC [1]: 1 µg/mL (≈ 1.43 µM)
- MIC [2]: 0.5 µg/mL (≈ 0.716 µM)
- MIC [3]: 1 µg/mL (≈ 1.43 µM)

SMILES: COc1c(N2C[C@H]3CCCN(C(=O)Cn4cc(CN5C(=O)C(=O)c6ccccc65)nn4)[C@H]3C2)c(F)cc2c(=O)c(C(=O)O)cn(C3CC3)c12
- MIC [1]: 0.25 µg/mL (≈ 0.373 µM)
- MIC [2]: 0.5 µg/mL (≈ 0.747 µM)
- MIC [3]: 0.5 µg/mL (≈ 0.747 µM)
